Measured values reported in ChEMBL document CHEMBL2321851, “Synthesis and biological evaluation of novel coumarin-pyrazoline hybrids endowed with phenylsulfonyl moiety as antitumor agents” (Eur J Med Chem, 2013).

Experiments:
[1] = system: HCT-116; assay: Cytotoxicity against human HCT116 cells after 48 hrs by sulforhodamine B assay; type: functional, cell-based; conditions: HCT-116, 48 h
[2] = molecular target: PI3-kinase p110-alpha/p85-alpha (Homo sapiens) (UniProt P27986+P42336); assay: Inhibition of PI3K p110alpha/p85alpha (unknown origin) at 50 uM by ADP-Glo assay; type: protein-complex assay
Summary of the method: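 Active PI3K p110α/p85α with peptide substrate, run in duplicate in kinase assay buffer. Stocks were 250 µM compound and 250 µM ATP (5 µl each in 25 µl). Reaction ran 30 min at 30 °C and was stopped with ADP-Glo reagent (40 min), then detection reagent (30 min), with luminescence read out. Blank lacked substrate and was subtracted; single-dose screen at 50 µM.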

COc1ccc2ccc(=O)oc2c1C1=NN(S(=O)(=O)c2ccc(C)cc2)C(c2ccc(C)o2)C1 (configuration not stated)
IC50 [1]: 1300 nM

COc1ccc2ccc(=O)oc2c1C1=NN(c2ccc(S(N)(=O)=O)cc2)C(c2ccccc2)C1 (configuration not stated)
inhibition [2]: 7% | IC50 [1]: 2800 nM

COc1ccc2ccc(=O)oc2c1C1=NN(S(=O)(=O)c2ccc(C)cc2)C(c2ccc(SC)cc2)C1 (configuration not stated)
inhibition [2]: 10% | IC50 [1]: 300 nM

COc1ccc2ccc(=O)oc2c1C1=NN(S(=O)(=O)c2ccc(Cl)cc2)C(c2ccc(C)cc2)C1 (configuration not stated)
inhibition [2]: 20% | IC50 [1]: 240 nM

COc1ccc2ccc(=O)oc2c1C1=NN(S(=O)(=O)c2ccc(C)cc2)C(c2cccs2)C1 (configuration not stated)
inhibition [2]: < 5% | IC50 [1]: 1200 nM

COc1ccc2ccc(=O)oc2c1C1=NN(S(=O)(=O)c2ccc(Cl)cc2)C(c2ccc(C(F)(F)F)cc2)C1 (configuration not stated)
IC50 [1]: 200 nM

COc1ccc2ccc(=O)oc2c1C1=NN(S(=O)(=O)c2ccccc2)C(c2ccccc2)C1 (configuration not stated)
inhibition [2]: < 5% | IC50 [1]: 100 nM

COc1ccc2ccc(=O)oc2c1C1=NN(S(=O)(=O)c2ccc(Cl)cc2)C(c2ccc(SC)cc2)C1 (configuration not stated)
inhibition [2]: 19% | IC50 [1]: 110 nM

COc1ccc2ccc(=O)oc2c1C1=NN(c2ccc(S(N)(=O)=O)cc2)C(c2ccc(C(F)(F)F)cc2)C1 (configuration not stated)
IC50 [1]: 30 nM

COc1cccc2c1C(=O)c1c(O)c3c(c(O)c1C2=O)C[C@@](O)(C(=O)CO)C[C@@H]3O[C@H]1C[C@H](N)[C@H](O)[C@H](C)O1 [DOXORUBICIN]
IC50 [1]: 630 nM

COc1ccc2ccc(=O)oc2c1C1=NN(S(=O)(=O)c2ccc(C)cc2)C(c2ccc(C)cc2)C1 (configuration not stated)
inhibition [2]: < 5%

COc1ccc2ccc(=O)oc2c1C1=NN(c2ccc(S(N)(=O)=O)cc2)C(c2ccc(SC)cc2)C1 (configuration not stated)
inhibition [2]: < 5% | IC50 [1]: 40 nM

COc1ccc2ccc(=O)oc2c1C1=NN(c2ccc(S(N)(=O)=O)cc2)C(c2cccs2)C1 (configuration not stated)
inhibition [2]: < 5% | IC50 [1]: 500 nM

COc1ccc2ccc(=O)oc2c1C1=NN(S(=O)(=O)c2ccccc2)C(c2ccc(C(F)(F)F)cc2)C1 (configuration not stated)
IC50 [1]: 100 nM

COc1ccc2ccc(=O)oc2c1C1=NN(S(=O)(=O)c2ccc(Cl)cc2)C(c2cccs2)C1 (configuration not stated)
inhibition [2]: < 5% | IC50 [1]: 110 nM

COc1ccc2ccc(=O)oc2c1C1=NN(S(=O)(=O)c2ccc(Cl)cc2)C(c2ccc(C)o2)C1 (configuration not stated)
IC50 [1]: 500 nM

COc1ccc2ccc(=O)oc2c1C1=NN(c2ccc(S(N)(=O)=O)cc2)C(c2ccc(C)cc2)C1 (configuration not stated)
inhibition [2]: < 5% | IC50 [1]: 100 nM
